According to ChEMBL document CHEMBL4480373, “Neuropilin-1 peptide-like ligands with proline mimetics, tested using the improved chemiluminescence affinity detection method” (Medchemcomm, 2019):
Square brackets hold non-standard residues; d marks the D form. Peptide text beside a SMILES is read from it. Oic = O=C(O)[C@@H]1C[C@@H]2CCCC[C@@H]2N1; Hyp = O=C(O)[C@@H]1C[C@@H](O)CN1; Pip(4-aza) = O=C(O)[C@@H]1CNCCN1; hArg = N=C(N)NCCCC[C@H](N)C(=O)O; Tic = O=C(O)[C@@H]1Cc2ccccc2CN1; ΔPro = O=C(O)[C@@H]1C=CCN1; Aze = O=C(O)[C@@H]1CCN1; Dab = NCC[C@H](N)C(=O)O

What was measured:
[1] = target: T1, Neuropilin-1 (Homo sapiens, UniProt O14786); test: Inhibition of human biotinylated VEGF-A165 binding to recombinant human NRP1 receptor at 25 uM after 2 hrs by chemiluminescence analysis relative to control
T1 sequence (O14786 whole entry): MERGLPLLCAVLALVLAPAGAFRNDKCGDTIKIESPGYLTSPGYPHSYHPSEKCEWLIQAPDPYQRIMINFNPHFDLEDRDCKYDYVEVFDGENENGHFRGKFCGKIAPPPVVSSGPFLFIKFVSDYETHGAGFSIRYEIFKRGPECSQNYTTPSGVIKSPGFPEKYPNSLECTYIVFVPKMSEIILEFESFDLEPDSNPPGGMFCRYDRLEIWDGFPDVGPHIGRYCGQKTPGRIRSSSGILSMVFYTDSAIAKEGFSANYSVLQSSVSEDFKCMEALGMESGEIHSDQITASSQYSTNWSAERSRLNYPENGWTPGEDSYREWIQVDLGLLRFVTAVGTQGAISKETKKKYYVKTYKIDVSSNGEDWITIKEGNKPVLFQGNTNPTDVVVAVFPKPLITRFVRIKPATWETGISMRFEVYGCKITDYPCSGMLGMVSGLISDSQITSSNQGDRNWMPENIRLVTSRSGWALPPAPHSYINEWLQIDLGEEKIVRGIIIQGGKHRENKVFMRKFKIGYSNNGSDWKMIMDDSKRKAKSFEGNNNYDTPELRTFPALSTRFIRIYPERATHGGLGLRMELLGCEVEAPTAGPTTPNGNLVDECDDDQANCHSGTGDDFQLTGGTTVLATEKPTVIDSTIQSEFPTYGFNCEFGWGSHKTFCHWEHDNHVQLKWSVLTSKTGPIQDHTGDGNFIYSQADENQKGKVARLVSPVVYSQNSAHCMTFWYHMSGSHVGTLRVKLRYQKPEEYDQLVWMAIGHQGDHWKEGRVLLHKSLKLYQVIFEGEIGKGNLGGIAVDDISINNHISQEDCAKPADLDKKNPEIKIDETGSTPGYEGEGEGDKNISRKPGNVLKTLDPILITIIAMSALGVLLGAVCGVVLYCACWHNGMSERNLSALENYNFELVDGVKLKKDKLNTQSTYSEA
Procedure, shortened: (§1)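 Wells coated overnight at 4 °C with recombinant human NRP-1 (200 ng/well), blocked with 0.5% BSA/PBS. Peptide in PBS and biotinylated human VEGF-A165 (400 ng/mL, in PBS with 4 µg/mL heparin) incubated 2 h at room temperature. Detection by streptavidin-HRP and luminol chemiluminescence. Controls: ligand only (positive) and uncoated wells (negative). % inhibition calculated from these. IC50 by nonlinear regression.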

[2] = target: Neuropilin-1 (Rattus norvegicus) (UniProt Q9QWJ9); test: Inhibition of human biotinylated VEGF-A165 binding to Fc-tagged recombinant rat NRP1 receptor at 0.3 uM after 2 hrs by colorimetric analysis relative to control
[3] = target: Neuropilin-1 (Rattus norvegicus) (UniProt Q9QWJ9); test: Inhibition of human biotinylated VEGF-A165 binding to Fc-tagged recombinant rat NRP1 receptor at 3 uM after 2 hrs by colorimetric analysis relative to control
[4] = target: T1, Neuropilin-1; test: Inhibition of human biotinylated VEGF-A165 binding to recombinant human NRP1 receptor at 100 uM after 2 hrs by chemiluminescence analysis relative to control; procedure, shortened: as §1
[5] = target: T1, Neuropilin-1; test: Inhibition of human biotinylated VEGF-A165 binding to recombinant human NRP1 receptor after 2 hrs by chemiluminescence analysis; procedure, shortened: as §1
[6] = target: Neuropilin-1 (Rattus norvegicus) (UniProt Q9QWJ9); test: Inhibition of human biotinylated VEGF-A165 binding to Fc-tagged recombinant rat NRP1 receptor at 10 uM after 2 hrs by colorimetric analysis relative to control
[7] = target: Neuropilin-1 (Rattus norvegicus, UniProt Q9QWJ9); test: Inhibition of human biotinylated VEGF-A165 binding to Fc-tagged recombinant rat NRP1 receptor after 2 hrs by colorimetric analysis
[8] = target: T1, Neuropilin-1; test: Inhibition of human biotinylated VEGF-A165 binding to recombinant human NRP1 receptor at 50 uM after 2 hrs by chemiluminescence analysis relative to control; procedure, shortened: as §1
[9] = target: T1, Neuropilin-1; test: Inhibition of human biotinylated VEGF-A165 binding to recombinant human NRP1 receptor at 10 uM after 2 hrs by chemiluminescence analysis relative to control; procedure, shortened: as §1
[10] = target: Neuropilin-1 (Rattus norvegicus) (UniProt Q9QWJ9); test: Inhibition of human biotinylated VEGF-A165 binding to Fc-tagged recombinant rat NRP1 receptor at 1 uM after 2 hrs by colorimetric analysis relative to control
[11] = target: T1, Neuropilin-1; test: Inhibition of human biotinylated VEGF-A165 binding to recombinant human NRP1 receptor at 2.5 uM after 2 hrs by chemiluminescence analysis relative to control; procedure, shortened: as §1
[12] = target: T1, Neuropilin-1; test: Inhibition of human biotinylated VEGF-A165 binding to recombinant human NRP1 receptor at 5 uM after 2 hrs by chemiluminescence analysis relative to control; procedure, shortened: as §1
[13] = target: T1, Neuropilin-1; test: Inhibition of human biotinylated VEGF-A165 binding to recombinant human NRP1 receptor at 1 uM after 2 hrs by chemiluminescence analysis relative to control; procedure, shortened: as §1
[14] = target: Neuropilin-1 (Rattus norvegicus) (UniProt Q9QWJ9); test: Inhibition of human biotinylated VEGF-A165 binding to Fc-tagged recombinant rat NRP1 receptor at 0.1 uM after 2 hrs by colorimetric analysis relative to control
[15] = Half life in human plasma at 1 umol/ml up to 96 hrs by RP-HPLC and LC/MS analysis; format: ADME, cell-free
Procedure, shortened: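 Citrate plasma pooled from four healthy donors, stored at –80 °C, preactivated 20 min at 37 °C with shaking. Aqueous peptide stock diluted into plasma to ~1 µmol/mL final and incubated 0–96 h. Aliquots quenched with equal volume 98% ethanol, centrifuged, supernatant lyophilized, reconstituted in water, analysed by RP-HPLC (LC-MS for selected samples). Half-life obtained by nonlinear regression.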

| Molecule | inhibition [1] [%] | inhibition [2] [%] | inhibition [3] [%] | inhibition [4] [%] | IC50 ([5]; read-out: IC50) [µM] | inhibition [6] [%] | IC50 [7] [µM] | inhibition [8] [%] | inhibition [9] [%] | inhibition [10] [%] | inhibition [11] [%] | inhibition [12] [%] | inhibition [13] [%] | inhibition [14] [%] | IC50 ([5]; read-out: pIC50 (converted)) [µM] | half-life at 1000 µM [15] [h] |
| --- | --- | --- | --- | --- | --- | --- | --- | --- | --- | --- | --- | --- | --- | --- | --- | --- |
| N=C(N)NCCCC[C@H](N)C(=O)NCCCC[C@H](N)C(=O)N1CCC[C@H]1C(=O)N1CCC[C@H]1C(=O)N[C@@H](CCCNC(=N)N)C(=O)O (H-K(hArg)PPR-OH) | 54.1 | 4.7 | 79 | 77 | 20.9 | 92.2 | 1 | 67.9 | 37.1 | 41.4 |  |  |  |  |  |  |
| N=C(N)NCCCC[C@H](N)C(=O)NCCCC[C@H](N)C(=O)N1CC[C@H]1C(=O)N1CC[C@H]1C(=O)N[C@@H](CCCNC(=N)N)C(=O)O (H-K(hArg)[Aze][Aze]R-OH) | 41.9 |  |  | 59.9 | 48.6 |  |  | 53.6 | 30 |  |  |  |  |  |  |  |
| N=C(N)NCCCC[C@H](N)C(=O)NCCCC[C@H](N)C(=O)N[C@@H](CCN)C(=O)N1CCC[C@H]1C(=O)N[C@@H](CCCNC(=N)N)C(=O)O (H-K(hArg)[Dab]PR-OH) | 70.4 | 59.6 | 92.8 | 79.8 | 8.9 | 99.6 | 0.2 | 76.6 | 58.6 | 83.7 | 31.4 | 43.7 | 13.8 | 35.8 |  |  |
| N=C(N)NCCCC[C@H](N)C(=O)NCCCC[C@H](N)C(=O)N[C@@H](CCN)C(=O)N1CC[C@H]1C(=O)N[C@@H](CCCNC(=N)N)C(=O)O (H-K(hArg)[Dab][Aze]R-OH) | 69.1 |  |  | 78.8 | 11.7 |  |  | 75.8 | 49.6 |  | 12.9 | 30.1 | 7.7 |  | 10.7 |  |
| N=C(N)NCCCC[C@H](N)C(=O)NCCCC[C@H](N)C(=O)N[C@@H](CCN)C(=O)N1C[C@H](O)C[C@H]1C(=O)N[C@@H](CCCNC(=N)N)C(=O)O (H-K(hArg)[Dab][Hyp]R-OH) | 67.3 |  |  | 78.6 | 9.2 |  |  | 76 | 54.3 |  | 22.3 | 36 | 22.5 |  |  |  |
| N=C(N)NCCCC[C@H](N)C(=O)NCCCC[C@H](N)C(=O)N[C@@H](CCN)C(=O)N1[C@H](C(=O)N[C@@H](CCCNC(=N)N)C(=O)O)C[C@@H]2CCCC[C@@H]21 (H-K(hArg)[Dab][Oic]R-OH) | 77.7 |  |  | 83 | 2.3 |  |  | 79.5 | 63.4 |  | 50.9 | 52.3 | 37.7 |  |  | 54.9 |
| N=C(N)NCCCC[C@H](N)C(=O)NCCCC[C@H](N)C(=O)N[C@@H](CCN)C(=O)N1CCNC[C@H]1C(=O)N[C@@H](CCCNC(=N)N)C(=O)O (H-K(hArg)[Dab][Pip(4-aza)]R-OH) | 34.8 |  |  | 51.8 | 80.5 |  |  | 46 | 20.8 |  |  |  |  |  |  |  |
| N=C(N)NCCCC[C@H](N)C(=O)NCCCC[C@H](N)C(=O)N[C@@H](CCN)C(=O)N1Cc2ccccc2C[C@H]1C(=O)N[C@@H](CCCNC(=N)N)C(=O)O (H-K(hArg)[Dab][Tic]R-OH) | 35 |  |  | 0 | > 100 |  |  | 17.2 | 31.5 |  |  |  |  |  |  |  |
| N=C(N)NCCCC[C@H](N)C(=O)NCCCC[C@H](N)C(=O)N[C@@H](CCN)C(=O)N1CC=C[C@H]1C(=O)N[C@@H](CCCNC(=N)N)C(=O)O (H-K(hArg)[Dab][ΔPro]R-OH) | 78.1 |  |  | 87.1 | 4.3 |  |  | 84.4 | 70.7 |  | 44.8 | 58 | 29.9 |  |  | 51.1 |
| N=C(N)NCCCC[C@H](N)C(=O)NCCCC[C@H](N)C(=O)N1C[C@H](O)C[C@H]1C(=O)N1C[C@H](O)C[C@H]1C(=O)N[C@@H](CCCNC(=N)N)C(=O)O (H-K(hArg)[Hyp][Hyp]R-OH) | 56.8 |  |  | 71.7 | 21.3 |  |  | 63.1 | 36.7 |  |  |  |  |  |  |  |
| N=C(N)NCCCC[C@H](N)C(=O)NCCCC[C@H](N)C(=O)N1[C@H](C(=O)N2[C@H](C(=O)N[C@@H](CCCNC(=N)N)C(=O)O)C[C@@H]3CCCC[C@@H]32)C[C@@H]2CCCC[C@@H]21 (H-K(hArg)[Oic][Oic]R-OH) | 68.2 |  |  | 83.6 | 7.2 |  |  | 77.6 | 53.4 |  | 42.1 | 47.8 | 32.9 |  |  |  |
| N=C(N)NCCCC[C@H](N)C(=O)NCCCC[C@H](N)C(=O)N1CCNC[C@H]1C(=O)N1CCNC[C@H]1C(=O)N[C@@H](CCCNC(=N)N)C(=O)O (H-K(hArg)[Pip(4-aza)][Pip(4-aza)]R-OH) | 58.7 |  |  | 70.8 | 16 |  |  | 63.3 | 45 |  |  |  |  |  |  |  |
| N=C(N)NCCCC[C@H](N)C(=O)NCCCC[C@H](N)C(=O)N1Cc2ccccc2C[C@H]1C(=O)N1Cc2ccccc2C[C@H]1C(=O)N[C@@H](CCCNC(=N)N)C(=O)O (H-K(hArg)[Tic][Tic]R-OH) | 31.4 |  |  | 45.2 | > 100 |  |  | 40.7 | 24.7 |  |  |  |  |  |  |  |
| N=C(N)NCCCC[C@H](N)C(=O)NCCCC[C@H](N)C(=O)N1CC=C[C@H]1C(=O)N1CC=C[C@H]1C(=O)N[C@@H](CCCNC(=N)N)C(=O)O (H-K(hArg)[ΔPro][ΔPro]R-OH) | 61.3 |  |  | 79.3 | 14 |  |  | 72.2 | 45.4 |  |  |  |  |  |  |  |
| H-ATWLPPR-OH | 35 |  |  | 58.2 | 84.1 |  |  | 43.8 | 30.8 |  |  |  |  |  | 83.2 |  |
